APP 5'UTR act = activates APP 5'UTR luciferase reporter | SH-SY5Y APP 5'UTR luciferase reporter, luminescence; zero percent = DMSO vehicle wells | activation, % at 2 µM | AID 1276 | 190,000 tested, 1% active;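 active means activation above a set limit, based on mean plus 3 SD of controls, cut at about 140% in these data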
STAT1 activator = activators of IFN-gamma induced STAT1 signaling. NIH 3T3 STAT1-luciferase reporter, luminescence; 100% = IFN-gamma alone, no compound. activation (% of control), % at 5.5 µM. 200,000 tested, 2.6% active. AID 932;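 active means activation above the screen-wide mean activation plus 3 SD, cut at about 130% in these data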;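 further: raw ratio to IFN-gamma control signal so 100% means no change and 0% no light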
STAT3 blocker = reduces IL-6 driven STAT3 reporter signal; 190,000 tested, 0.89% active; inhibition, % at 5.5 µM; AID 862; U3A cells, IL-6 STAT3-luciferase reporter, luminescence; host cell line lacks STAT1;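 active means inhibition above the mean inhibition across all screened compounds plus 3 SD, cut at about 44% in these data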;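 further: 0% = DMSO only wells and 100% = 100 µM nifuroxazide control wells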
STAT3 act = activators of IL-6 induced STAT3 signaling; U3A cells, IL-6 STAT3-luciferase reporter, luminescence; 100% = signal with IL-6 EC80 alone; activation (% of control), % at 5.6 µM; 190,000 tested, 0.91% active; AID 871;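 active means activation above the screen-wide mean of compound activation plus 3 SD, cut at about 130% in these data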;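 further: 0% = background luminescence of wells with medium and substrate only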
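Test system: human U3A cells carrying STAT3-luciferase construct; control set: IL-6-only wells as 100% reference; timing: compound pre-incubation 1 h before IL-6, then 6 h stimulation at 37 °C; also added: IL-6 stimulus at 33 ng/mL final; evaluation: % activation versus median of IL-6-stimulated wells; detection: reporter luminescence signal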
NF-kB neuron act = compounds increasing NF-kB expression in human neuronal cells. NF-kB reporter expression; hits give high values. fold change at 12.5 µM. 190,000 tested, 1.6% active; in the data active means fold change above about 3.3
STAT1 inh = reduces IFN-gamma driven STAT1 reporter signal | NIH 3T3 STAT1-luciferase reporter, luminescence | inhibition, % at 5.5 µM | 200,000 tested, 0.35% active;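 active means inhibition above a set limit, the mean inhibition across all tested compounds plus 3 SD, cut at about 34% in these data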;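 further: 0% = IFN-gamma with DMSO and 100% = IFN-gamma with 300 µM nifuroxazide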
Starred values were filed as active, the others as inactive. Sampled rows, rich in hits. Any-hit rate of the full collection: about 4.9%.

`COCCNC(=O)/C(C#N)=C/c1cc(C(C)C)c(OC)cc1C` gave APP 5'UTR act 6.5, STAT1 activator 103.4, STAT3 blocker 18.2, STAT3 act 93.4, NF-kB neuron act 1.21 and STAT1 inh -4.5.
Screening O=C(Nc1ccc2c(c1)OCCO2)c1ccc(Br)o1 returned APP 5'UTR act 136.0*, STAT1 activator 125.3, STAT3 blocker 28.8, STAT3 act 76.7, NF-kB neuron act 4.87* and STAT1 inh -27.6.
`O=C(Nc1ccccc1)OCCOc1ccccc1` gave APP 5'UTR act 87.5, STAT1 activator 132.5*, STAT3 blocker 7.6, STAT3 act 97.5, NF-kB neuron act 4.48* and STAT1 inh -35.8.
CCOC(=O)c1cncc(C(=O)O)c1 was read as APP 5'UTR act 7.1, STAT1 activator 101.7, STAT3 blocker 2.8, STAT3 act 101.0, NF-kB neuron act 1.61 and STAT1 inh -1.9.
For Cc1cc(C(=O)Nn2c(-c3ccc(Br)cc3)nc3ccccc3c2=O)ccc1[N+](=O)[O-] the results were APP 5'UTR act 1.1, STAT1 activator 96.8, STAT3 blocker -1.9, STAT3 act 101.9, NF-kB neuron act 1.05 and STAT1 inh 3.6.
Screening COc1ccc(-n2nc([N+](=O)[O-])c(=NCCc3ccc(Cl)cc3)n2O)cc1 returned APP 5'UTR act 11.2, STAT1 activator 102.3, STAT3 blocker 8.8, STAT3 act 98.3, NF-kB neuron act 1.28 and STAT1 inh -2.6.
`Cc1[nH]n(-c2cccc(Cl)c2)c(=O)c1C=NCC(C)C` gave APP 5'UTR act 77.2, STAT1 activator 144.3*, STAT3 blocker -11.0, STAT3 act 112.5, NF-kB neuron act 2.82 and STAT1 inh -50.6.
CC(C)(C)c1ccc(NC(=O)Nc2ccc(OCC(=O)N3CCOCC3)cc2)cc1 was read as APP 5'UTR act 117.2, STAT1 activator 134.0*, STAT3 blocker 12.1, STAT3 act 95.2, NF-kB neuron act 5.32* and STAT1 inh -38.5.
For CCOC(=O)c1[nH]c2ccc(OC)cc2c1NC(=S)N1CCN(c2ccccc2OC)CC1 the results were APP 5'UTR act -15.6, STAT1 activator 110.5, STAT3 blocker -0.9, STAT3 act 102.7, NF-kB neuron act 0.5 and STAT1 inh -11.8.
Screening CN(CCc1ccccn1)C(=O)CCC1CCCN(C(=O)NC2CCCCC2)C1 (stereo not drawn) returned APP 5'UTR act 1.4, STAT1 activator 116.2, STAT3 blocker -2.6, STAT3 act 106.9 and STAT1 inh -20.0.
Screening c1ccc(-c2csc(-c3ccncc3)n2)cc1 returned APP 5'UTR act 7.4, STAT1 activator 132.7*, STAT3 blocker 9.5, STAT3 act 93.9, NF-kB neuron act 1.4 and STAT1 inh -37.7.
For COc1cc(/C=C2\SC(=Nc3ccc(O)cc3)NC2=O)cc(OC)c1O the results were APP 5'UTR act -7.3, STAT1 activator 94.8, STAT3 blocker 11.9, STAT3 act 96.8, NF-kB neuron act 1.2 and STAT1 inh 5.7.
CCN(CC)c1ccc(NC(=S)NCC2CCCO2)cc1 (stereo not drawn) was read as APP 5'UTR act 23.7, STAT1 activator 101.9, STAT3 blocker -2.9, STAT3 act 107.2 and STAT1 inh -4.0.
For CC1CCN(c2ccccc2NC(=S)NC(=O)C(C)(C)C)CC1 the results were APP 5'UTR act -12.2, STAT1 activator 97.6, STAT3 blocker -1.7, STAT3 act 108.2, NF-kB neuron act 1.46 and STAT1 inh 1.7.
Screening O=C1CC(/C=C/c2ccccc2)=Nc2ccccc2N1 returned APP 5'UTR act 127.7, STAT1 activator 141.9*, STAT3 blocker 8.6, STAT3 act 94.5, NF-kB neuron act 4.03* and STAT1 inh -43.8.
For CSc1nc2ccc(NC(=O)c3ccco3)cc2s1 the results were APP 5'UTR act 98.1, STAT1 activator 139.5*, STAT3 blocker 11.0, STAT3 act 90.0, NF-kB neuron act 4.03* and STAT1 inh -43.5.
For O=C(N/N=C/c1ccccc1)c1[nH]ncc1Br the results were APP 5'UTR act 19.1, STAT1 activator 130.2*, STAT3 blocker 7.6, STAT3 act 93.8, NF-kB neuron act 2.55 and STAT1 inh -32.1.
For COC(=O)c1ccc(/C=N\N2CCN(Cc3ccc(C)cc3)CC2)cc1 the results were APP 5'UTR act -2.8, STAT1 activator 99.3, STAT3 blocker 12.5, STAT3 act 93.7, NF-kB neuron act 1.01 and STAT1 inh 0.8.

Screens from PubChem BioAssay.
